{"data": "Published values from different studies", "target": "Aurora kinase B (AURKB, Homo sapiens, UniProt Q96GD4)"}
{"SMILES": "O=C1CCc2cc(Nc3cc(OC4CCOCC4)c([N+](=O)[O-])cc3Cl)ccc2N1", "assay": "cell-free assay, competition with immobilised ligand", "conditions": "1 µM", "remaining binding [%]": 86}
{"SMILES": "CCN1CCN(Cc2ccc(C(=O)Nc3ccc(C)c(Oc4ccc5c(c4)CC(=O)N5)c3)cc2C(F)(F)F)CC1", "assay": "binding, competition with immobilised ligand", "conditions": "1 µM", "remaining binding [%]": 100}
{"SMILES": "CN([C@@H]1CCc2c(CC(=O)O)c3cc(S(C)(=O)=O)ccc3n2C1)S(=O)(=O)c1ccc(F)cc1", "assay": "cell-free assay, competition with immobilised ligand", "conditions": "1 µM", "remaining binding [%]": 83}
{"SMILES": "N[C@@H]1CCN(c2nccc(-c3cnn4ncccc34)n2)C1", "assay": "binding", "conditions": "1 µM", "remaining binding [%]": 99}
{"SMILES": "Cc1cnc(Nc2ccc(C(=O)N3CCC(N4CCCC4)CC3)cc2)nc1-c1cc2ccccc2s1", "assay": "binding, competition with immobilised ligand", "conditions": "1 µM", "remaining binding [%]": 6.8}
{"SMILES": "CCC(=O)N[C@H]1CC[C@@H](C(=O)N(C)c2ccc(-c3nc4ccccc4o3)cc2)C1", "assay": "cell-free assay, competition with immobilised ligand", "conditions": "1 µM", "remaining binding [%]": 83}
{"SMILES": "CN(C)c1ncc(F)c(-c2cnn3ncccc23)n1", "assay": "binding", "conditions": "1 µM", "remaining binding [%]": 77}
{"SMILES": "COc1cc(C(=O)N2CCC(N3CCN(C)CC3)CC2)ccc1Nc1ncc2c(n1)N(C)c1ccccc1C(=O)N2C", "assay": "binding, competition with immobilised ligand", "conditions": "10 µM", "remaining binding [%]": 38}
{"SMILES": "CNC(=O)[C@@H]1CC[C@@H](n2c(-c3ccc4cnccc4c3)nc3ccc(C(=O)NCc4cccc(C(N)=O)c4)cc32)C1", "assay": "binding, competition with immobilised ligand", "conditions": "1 µM", "remaining binding [%]": 95}
{"SMILES": "C[C@@H]1CN(c2ccc3ncc(-c4ccc5[nH]nc(C6CC6)c5c4)n3n2)C[C@H](C)O1", "assay": "binding, competition with immobilised ligand", "conditions": "50 nM", "remaining binding [%]": 100}
{"SMILES": "CC1=C(C#N)[C@@H](c2ccc3[nH]nc(C)c3c2)C(C#N)=C(c2ccc(Cl)cc2)N1", "assay": "cell-free assay, competition with immobilised ligand", "conditions": "1 µM", "remaining binding [%]": 82.9}
{"SMILES": "O=C(Nc1c[nH]nc1C(=O)NC1CCNCC1)c1cc(F)cc(F)c1", "assay": "binding, competition with immobilised ligand", "conditions": "1 µM", "remaining binding [%]": 78}
{"SMILES": "O=C(NCCCN1CCOCC1)c1ccc(Nc2nccc(-c3cc4ccccc4s3)n2)cc1", "assay": "binding, competition with immobilised ligand", "conditions": "1 µM", "remaining binding [%]": 48}
{"SMILES": "F[C@@H]1CCN(c2nccc(-c3cnn4ncccc34)n2)C1", "assay": "binding", "conditions": "1 µM", "remaining binding [%]": 100}
{"SMILES": "CN(c1ccnc(CNc2nc(Nc3ccc4c(c3)CC(=O)N4)ncc2C(F)(F)F)n1)S(C)(=O)=O", "assay": "cell-free assay, competition with immobilised ligand", "conditions": "1 µM", "remaining binding [%]": 9.9}
{"SMILES": "N#Cc1ccccc1CSc1nnc2c(n1)[nH]c1ccccc12", "assay": "binding, competition with immobilised ligand", "conditions": "10 µM", "remaining binding [%]": 100}
{"SMILES": "Cc1c(C(=O)O)cc(-c2ccc(C3CCNCC3)cc2)c2ccc(-c3ccc(C(F)(F)F)cc3)cc12", "assay": "cell-free assay, competition with immobilised ligand", "conditions": "1 µM", "remaining binding [%]": 100}
{"SMILES": "CN(c1nccc(-c2cnn3ncccc23)n1)C1CC1", "assay": "binding", "conditions": "1 µM", "remaining binding [%]": 100}
{"SMILES": "Nc1ncc2c(n1)-c1c([nH]c3ccc(C#CC4CC4)cc13)CCCC2", "assay": "binding, competition with immobilised ligand", "conditions": "1 µM", "remaining binding [%]": 43}
{"SMILES": "COc1ncc2cc3ccccc3nc2c1C#N", "assay": "cell-free assay, competition with immobilised ligand", "conditions": "5 µM", "remaining binding [%]": 94}
{"SMILES": "O=C(NCCCN1CCOCC1)c1ccc(Nc2ncc(Cl)c(-c3ccc(Cl)s3)n2)cc1", "assay": "binding, competition with immobilised ligand", "conditions": "1 µM", "remaining binding [%]": 15}
{"SMILES": "CN([C@@H]1CCc2c(CC(=O)O)c3ccccc3n2C1)S(=O)(=O)c1ccc(F)cc1", "assay": "cell-free assay, competition with immobilised ligand", "conditions": "1 µM", "remaining binding [%]": 91}
